{"source": "ChEMBL document CHEMBL1828628", "about": "“Discovery of a tetrahydroisoquinoline-based hydroxamic acid derivative (ZYJ-34c) as histone deacetylase inhibitor with potent oral antitumor activities” (J Med Chem, 2011)", "key": {"[1]": {"test_system": "Mus musculus", "experiment": "Toxicity in human MDA-MB-231 cells xenografted BALB/c nu mouse assessed as signs of organ toxicity at 90 mg/kg, po qd for 19 days", "format": "organism-based", "parameters": "dose 90 mg/kg, route oral", "conditions": "in vivo, 456 h"}, "[2]": {"test_system": "Mus musculus", "experiment": "Toxicity in human HCT116 cells xenografted BALB/c nu mouse assessed as signs of organ toxicity at 90 mg/kg, po qd for 19 days", "format": "organism-based, HCT-116", "parameters": "dose 90 mg/kg, route oral", "conditions": "in vivo, 456 h"}, "[3]": {"test_system": "Mus musculus", "experiment": "Toxicity in human HCT116 cells xenografted BALB/c nu mouse assessed as signs of organ toxicity at 60 mg/kg, po qd for 19 days", "format": "organism-based, HCT-116", "parameters": "dose 60 mg/kg, route oral", "conditions": "in vivo, 456 h"}, "[4]": {"experiment": "Stability in artificial intestinal juice", "format": "physicochemical", "conditions": "simulated gi fluid"}, "[5]": {"test_system": "Mus musculus", "experiment": "Toxicity in mouse H22 cells xenografted Kunming mouse assessed as change in body weight at 90 mg/kg, po qd for 19 days", "format": "organism-based", "parameters": "dose 90 mg/kg, route oral", "conditions": "in vivo, 456 h"}, "[6]": {"test_system": "Mus musculus", "experiment": "Toxicity in mouse H22 cells xenografted Kunming mouse assessed as change in body weight at 60 mg/kg, po qd for 19 days", "format": "organism-based", "parameters": "dose 60 mg/kg, route oral", "conditions": "in vivo, 456 h"}, "[7]": {"test_system": "Mus musculus", "experiment": "Toxicity in mouse H22 cells xenografted Kunming mouse assessed as signs of organ toxicity at 90 mg/kg, po qd for 19 days", "format": "organism-based", "parameters": "dose 90 mg/kg, route oral", "conditions": "in vivo, 456 h"}, "[8]": {"experiment": "Antiproliferative activity against human ES2 cells after 48 hrs by MTT assay", "format": "functional, cell-based", "conditions": "ES-2, 48 h", "summary_of_the_method": "(§1)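 Cells kept in RPMI1640 with 10% FBS at 37 °C, 5% CO2. Cells were passaged into 96-well plates the day before dosing and left ≥4 h before compound addition. Exposure was 48 h, then 0.5% MTT for 4 h. Formazan was extracted with DMSO for 15 min and read at 570 nm. IC50 was derived from inhibition ratios; mean of three experiments.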"}, "[9]": {"test_system": "PC-3", "experiment": "Antiproliferative activity against human PC3 cells after 48 hrs by MTT assay", "format": "functional, cell-based", "conditions": "PC-3, 48 h"}, "[10]": {"test_system": "MDA-MB-231", "experiment": "Cell cycle arrest in human MDA-MB-231 cells assessed as accumulation at G2 phase at 2 to 5 uM after 48 hrs using propidium iodide staining by flow cytometric analysis", "format": "functional, cell-based", "summary_of_the_method": "(§2)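 MDA-MB-231 cells were seeded at 4 × 10^5 per well and incubated overnight, then treated for 48 h. Cells were fixed overnight in 70% ethanol phosphate buffer and washed twice with PBS. They were treated with DNase-free RNase A (1 mg/mL) for 30 min, then stained with propidium iodide for 30 min in the dark at room temperature. DNA content was read by FACScan flow cytometry.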"}, "[11]": {"test_system": "MDA-MB-231", "experiment": "Cell cycle arrest in human MDA-MB-231 cells assessed as accumulation at G1 phase at 0.5 uM after 48 hrs using propidium iodide staining by flow cytometric analysis", "format": "functional, cell-based", "summary_of_the_method": "as §2"}, "[12]": {"test_system": "MDA-MB-231", "experiment": "Antitumor activity against human MDA-MB-231 cells xenografted in BALB/c nu mouse assessed as tumor growth inhibition at 90 mg/kg, po qd for 19 days relative to control", "format": "functional"}, "[13]": {"test_system": "MDA-MB-231", "experiment": "Antitumor activity against human MDA-MB-231 cells xenografted in BALB/c nu mouse assessed as tumor growth inhibition at 60 mg/kg, ip qd for 19 days relative to control", "format": "functional", "conditions": "route intraperitoneal", "summary_of_the_method": "(§3)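 Female athymic BALB/c-nu mice, 5–6 weeks old, were inoculated subcutaneously in the right flank with RPMI1640/10% FBS-cultured tumor cells (5 × 10^6 for MDA-MB-231). At about 100 mm3 (~10 days), mice were randomized 6 per group and dosed orally or intraperitoneally for 19 days. Vehicle controls received PBS containing DMSO. TGI = (control − treated mean tumor weight)/control mean tumor weight, at end of treatment.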"}, "[14]": {"test_system": "MDA-MB-231", "experiment": "Antitumor activity against human MDA-MB-231 cells xenografted in BALB/c nu mouse assessed as tumor growth inhibition administered as ip qd for 19 days", "format": "functional, organism-based", "summary_of_the_method": "as §3"}, "[15]": {"test_system": "HCT-116", "experiment": "Antitumor activity against human HCT116 cells xenografted in BALB/c nu mouse assessed as tumor growth inhibition at 60 mg/kg, po qd for 19 days relative to control", "format": "functional", "summary_of_the_method": "as §3"}, "[16]": {"test_system": "H22", "experiment": "Antitumor activity against mouse H22 cells xenografted in Kunming mouse assessed as reduction of pulmonary metastatic nodes in lungs at 90 mg/kg, po qd for 14 days", "format": "functional, organism-based", "parameters": "dose 90 mg/kg"}, "[17]": {"test_system": "Mus musculus", "experiment": "Toxicity in human MDA-MB-231 cells xenografted BALB/c nu mouse assessed as change in body weight at 90 mg/kg, po qd for 19 days", "format": "organism-based", "parameters": "dose 90 mg/kg, route oral", "conditions": "in vivo, 456 h", "summary_of_the_method": "(§4)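 Female BALB/c-nu mice, 5–6 weeks old, bearing subcutaneous right-flank xenografts. Mice were randomized 6 per group at about 100 mm3 tumor size. Dosing was oral or intraperitoneal for 19 days; controls received an equal volume of PBS containing DMSO. Body weight was monitored regularly during treatment, and tumors were measured by caliper every three days.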"}, "[18]": {"test_system": "Mus musculus", "experiment": "Toxicity in human MDA-MB-231 cells xenografted BALB/c nu mouse assessed as change in body weight at 60 mg/kg, ip qd for 19 days", "format": "organism-based", "parameters": "dose 60 mg/kg, route intraperitoneal", "conditions": "in vivo, 456 h", "summary_of_the_method": "as §4"}, "[19]": {"test_system": "Mus musculus", "experiment": "Toxicity in human HCT116 cells xenografted BALB/c nu mouse assessed as change in body weight at 90 mg/kg, po qd for 19 days", "format": "organism-based, HCT-116", "parameters": "dose 90 mg/kg, route oral", "conditions": "in vivo, 456 h", "summary_of_the_method": "as §4"}, "[20]": {"test_system": "Mus musculus", "experiment": "Toxicity in human HCT116 cells xenografted BALB/c nu mouse assessed as change in body weight at 60 mg/kg, po qd for 19 days", "format": "organism-based, HCT-116", "parameters": "dose 60 mg/kg, route oral", "conditions": "in vivo, 456 h", "summary_of_the_method": "as §4"}, "[21]": {"target": "T1, Histone deacetylase 8 (Homo sapiens, UniProt Q9BY41)", "T1 sequence (Q9BY41 whole entry)": "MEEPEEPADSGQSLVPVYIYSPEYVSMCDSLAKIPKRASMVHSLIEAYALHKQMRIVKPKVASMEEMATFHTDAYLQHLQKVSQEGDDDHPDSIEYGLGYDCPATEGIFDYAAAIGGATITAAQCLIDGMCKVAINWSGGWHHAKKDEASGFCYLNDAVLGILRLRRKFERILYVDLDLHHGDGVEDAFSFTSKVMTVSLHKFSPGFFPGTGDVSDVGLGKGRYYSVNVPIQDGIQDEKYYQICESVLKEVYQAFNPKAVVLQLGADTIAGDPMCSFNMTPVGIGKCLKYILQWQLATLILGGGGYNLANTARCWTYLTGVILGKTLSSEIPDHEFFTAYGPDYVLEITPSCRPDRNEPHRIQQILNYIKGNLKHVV", "experiment": "Inhibition of HDAC8 using Boc-Lys (acetyl)-AMC as substrate after 30 mins by fluorescence assay", "summary_of_the_method": "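Enzyme (HeLa nuclear extract, HDAC6 or HDAC8) preincubated 5 min with a series of compound concentrations. Fluorogenic Boc-Lys(acetyl)-AMC substrate then added and incubated 37 °C for 30 min. Reaction stopped with developer containing trypsin and TSA, 20 min at 37 °C. Fluorescence read at ex 390/em 460 nm. Inhibition taken relative to control wells; IC50 from regression of concentration/inhibition data.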"}, "[22]": {"test_system": "MCF7", "experiment": "Antiproliferative activity against human MCF7 cells after 48 hrs by MTT assay", "format": "functional, cell-based", "conditions": "MCF7, 48 h"}, "[23]": {"test_system": "HCT-116", "experiment": "Antiproliferative activity against human HCT116 cells after 48 hrs by MTT assay", "format": "functional, cell-based", "conditions": "HCT-116, 48 h", "summary_of_the_method": "as §1"}, "[24]": {"test_system": "HeLa", "experiment": "Antiproliferative activity against human HeLa cells after 48 hrs by MTT assay", "format": "functional, cell-based", "summary_of_the_method": "as §1"}, "[25]": {"test_system": "K562", "experiment": "Antiproliferative activity against human K562 cells after 48 hrs by MTT assay", "format": "functional, cell-based", "conditions": "K562, 48 h", "summary_of_the_method": "as §1"}, "[26]": {"test_system": "HL-60", "experiment": "Antiproliferative activity against human HL60 cells after 48 hrs by MTT assay", "format": "functional, cell-based", "conditions": "HL-60, 48 h", "summary_of_the_method": "as §1"}}, "note": "Active and inactive are the calls of the source. No cut-off for these calls is given here."}
{"smiles": "CC[C@H](C)[C@H](NC(=O)CC(C)(C)C)C(=O)N1Cc2cc(OCC(=O)NO)ccc2C[C@H]1C(=O)Nc1ccc(OC)cc1", "values": [{"measurement": "Activity", "setting": "[1]", "value": "Non-toxic"}, {"measurement": "Activity", "setting": "[2]", "value": "Non-toxic"}, {"measurement": "Activity", "setting": "[3]", "value": "Non-toxic"}, {"measurement": "Stability", "setting": "[4]", "value": "Stable"}, {"measurement": "Activity", "setting": "[5]", "value": "Non-toxic"}, {"measurement": "Activity", "setting": "[6]", "value": "Non-toxic"}, {"measurement": "Activity", "setting": "[7]", "value": "Non-toxic"}, {"measurement": "IC50", "setting": "[8]", "value": 12.9, "unit": "µM"}, {"measurement": "IC50", "setting": "[9]", "value": 0.83, "unit": "µM"}, {"measurement": "Activity", "setting": "[10]", "value": "Active"}, {"measurement": "Activity", "setting": "[11]", "value": "Active"}, {"measurement": "T/C", "setting": "[12]", "value": 30, "unit": "%"}, {"measurement": "inhibition in vivo at 90 mg/kg", "setting": "[12]; Mus musculus, MDA-MB-231, 456 h, read-out: TGI", "value": 66, "unit": "%"}, {"measurement": "inhibition in vivo at 60 mg/kg", "setting": "[13]; Mus musculus, MDA-MB-231, ip, 456 h, read-out: TGI", "value": 45, "unit": "%"}, {"measurement": "T/C", "setting": "[13]", "value": 62, "unit": "%"}, {"measurement": "TGI", "setting": "[14]", "value": "Dose-dependent effect"}, {"measurement": "T/C", "setting": "[15]", "value": 85, "unit": "%"}, {"measurement": "inhibition in vivo at 60 mg/kg", "setting": "[15]; Mus musculus, HCT-116, 456 h, read-out: TGI", "value": 32, "unit": "%"}, {"measurement": "Activity", "setting": "[16]", "value": "Active"}, {"measurement": "Activity", "setting": "[17]", "value": "Non-toxic"}, {"measurement": "Activity", "setting": "[18]", "value": "Non-toxic"}, {"measurement": "Activity", "setting": "[19]", "value": "Non-toxic"}, {"measurement": "Activity", "setting": "[20]", "value": "Non-toxic"}, {"measurement": "IC50", "setting": "[21]", "value": 0.146, "unit": "µM"}, {"measurement": "IC50", "setting": "[22]", "value": 3.2, "unit": "µM"}, {"measurement": "IC50", "setting": "[23]", "value": 0.77, "unit": "µM"}, {"measurement": "IC50", "setting": "[24]", "value": 56.1, "unit": "µM"}, {"measurement": "IC50", "setting": "[25]", "value": 3.47, "unit": "µM"}, {"measurement": "IC50", "setting": "[26]", "value": 65.8, "unit": "µM"}]}
